Results reported in ChEMBL document CHEMBL3244305, “Analogues of 8-azainosine” (J Med Chem, 1977).
Calls of active or inactive are those of the source. The rule behind the calls is not given here.

Tests used:
[1] = Cytotoxicity against human Hep2 cells assessed as growth inhibition; assay type: functional; conditions: HEp-2, read-out: ED50 (the source's name)
Outline: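 Human epidermoid carcinoma No. 2 (H.Ep. No. 2) cells grown in culture with compound. ED50 is the concentration that holds growth of treated cells to 50% of untreated controls.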

[2] = test system: HEp-2; assay: Resistance ratio of ED50 for adenosine kinase deficient 6-(methylthio)purine ribonucleoside-resistant human Hep2 cells to ED50 for wild type human Hep2 cells; assay type: functional
Outline: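 ED50 is measured as growth inhibition to 50% of untreated controls in an H.Ep. No. 2 subline resistant to 6-(methylthio)purine ribonucleoside that lacks adenosine kinase. It is divided by the ED50 in the sensitive (wild) H.Ep. No. 2 line.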

[3] = test system: HEp-2; assay: Resistance ratio of ED50 for adenine phosphoribosyltransferase/adenosine kinase deficient 2-fluoro adenine/2-fluoro adenosine-resistant human Hep2 cells to ED50 for wild type human Hep2 cells; assay type: functional
[4] = test system: HEp-2; assay: Resistance ratio of ED50 for hypoxanthine-guanine phosphoribosyl transferase/adenosine kinase deficient 6-mercaptopurine/6-(methylthio)purine ribonucleoside-resistant human Hep2 cells to ED50 for wild type human Hep2 cells; assay type: functional
[5] = test system: L1210; assay: Antitumor activity against mouse L1210 cells allografted in ip dosed BD2F1 mouse assessed as increase in life span administered 1 to 9 days measured on day 10 to 12 relative to control; assay type: functional
[6] = test system: HEp-2; assay: Cytotoxicity against human Hep2 cells assessed as growth inhibition at 50 uM; assay type: functional, cell-based
[7] = Drug degradation in buffer assessed as formation of 3,6-Dihydro-3-beta-D-ribofuranosyl-7H-1,2,3-triazolo[4,5-d]-pyrimidine-7-thione at pH 7.3 after 6 days by HPLC analysis; assay type: physicochemical; conditions: pH 7.3, 144 h
Outline: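 Conversion in pH 7.3 buffer, under conditions meant to mirror the cytotoxicity assay, followed by high-pressure liquid chromatography.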

[8] = test system: L1210; assay: Antitumor activity against mouse L1210 cells allografted in BD2F1 mouse assessed as increase in life span at 90 mg/kg, ip administered 1 to 9 days measured on day 10 to 12 relative to control; assay type: functional; conditions: route intraperitoneal
[9] = test system: L1210; assay: Antitumor activity against mouse L1210 cells allografted in BD2F1 mouse assessed as increase in life span at 60 mg/kg, ip administered 1 to 9 days measured on day 10 to 12 relative to control; assay type: functional; conditions: route intraperitoneal
[10] = test system: L1210; assay: Antitumor activity against mouse L1210 cells allografted in BD2F1 mouse assessed as increase in life span at 40 mg/kg, ip administered 1 to 9 days measured on day 10 to 12 relative to control; assay type: functional; conditions: route intraperitoneal

| Compound | EC50 [1] | Ratio ED50 [2] | Ratio ED50 [3] | also measured |
| --- | --- | --- | --- | --- |
| CSc1ncnc2c1nnn2[C@@H]1O[C@H](COC(C)=O)[C@@H](OC(C)=O)[C@H]1OC(C)=O | 500 nM | – | – | – |
| CCCCNc1ncnc2c1nnn2[C@@H]1O[C@H](CO)[C@@H](O)[C@H]1O | 300 nM | – | – | – |
| Nc1ncnc2c1nnn2[C@@H]1O[C@H](CO)[C@@H](O)[C@H]1O | 800 nM | 2 | 2 | Ratio ED50 [4]: 60; ILS [5]: 39% |
| CCOc1ncnc2c1nnn2[C@@H]1O[C@H](CO)[C@@H](O)[C@H]1O | 100 nM | 20 | – | – |
| CSc1ncnc2c1nnn2[C@@H]1O[C@H](CO)[C@@H](O)[C@H]1O | 20 nM | 2000 | 3000 | ILS [5]: 23% |
| Nc1ncnc2nn([C@@H]3O[C@H](CO)[C@@H](O)[C@H]3O)nc12 | > 70000 nM | – | – | – |
| OC[C@H]1O[C@@H](n2nnc3c(S)ncnc32)[C@H](O)[C@@H]1O | 1000 nM | 90 | 40 | – |
| CCSc1ncnc2c1nnn2[C@@H]1O[C@H](CO)[C@@H](O)[C@H]1O | 100 nM | – | 300 | – |
| CSc1ncnc2nn([C@@H]3O[C@H](CO)[C@@H](O)[C@H]3O)nc12 | 6000 nM | – | – | – |
| CSc1ncnc2[nH]nnc12 | > 300000 nM | – | – | – |
| Nc1ncnc2snnc12 | – | – | – | growth inhibition (GI) [6]: inactive |
| COc1ncnc2c1nnn2[C@@H]1O[C@H](CO)[C@@H](O)[C@H]1O | 300 nM | 6 | 6 | ILS [5]: 29% |
| CSc1ncnc2nn([C@@H]3O[C@H](COC(C)=O)[C@@H](OC(C)=O)[C@H]3OC(C)=O)nc12 | 7000 nM | – | – | – |
| CC(C)=CCNc1ncnc2c1nnn2[C@@H]1O[C@H](CO)[C@@H](O)[C@H]1O | < 3000 nM | – | – | – |
| OC[C@H]1O[C@@H](Nc2ncnc3snnc23)[C@H](O)[C@@H]1O | 100 nM | – | – | Stability [7]: Stable; ILS at 90 mg/kg [8]: 36%; ILS at 60 mg/kg [9]: 28%; ILS at 40 mg/kg [10]: 25% |
